As usually defined, the IC50 is the point on the concentration scale where inhibition reaches its midpoint.

Structures are written as SMILES. Active and inactive are the calls of the source. The rule behind the calls is not given here.

The target in test [1] is Endoplasmic reticulum aminopeptidase 2 (Homo sapiens) (UniProt Q6P179). Briefly: Inhibition of human recombinant L-RAP at 200 uM by HxBPyne probe-based competitive activity based protein profiling assay in presence of 5 uM HxBpane competitor. The method, boiled down:
(§1)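 Recombinant enzyme at 0.5 μM final in mouse liver soluble proteome (1 mg protein/mL in PBS). HxBPyne probe cocktail 0.5 μM total final, with inhibitor 200 μM or DMSO. Preincubated 30 min on ice, then UV 365 nm for 1 h on ice. Rhodamine-azide click chemistry, 1 h RT in dark. SDS-PAGE with in-gel fluorescence; band intensity given as % of DMSO control.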

For test [2], the target named is Collagenase 3 (Homo sapiens, UniProt P45452). Description: Inhibition of human recombinant MMP13 by fluorogenic substrate assay.
Test [3] concerns the target Stromelysin-1 (Homo sapiens) (UniProt P08254). Briefly: Inhibition of human recombinant MMP3 at 200 uM by HxBPyne probe-based competitive activity based protein profiling assay in presence of 5 uM HxBpane competitor. The method, boiled down: as §1
The target of test [4] is Macrophage metalloelastase (Homo sapiens) (UniProt P39900). Description: Inhibition of human recombinant MMP12 at 200 uM by HxBPyne probe-based competitive activity based protein profiling assay in presence of 5 uM HxBpane competitor. A digest of the protocol: as §1
Macrophage metalloelastase (Homo sapiens), sequence (P39900 106-470 limits assumed): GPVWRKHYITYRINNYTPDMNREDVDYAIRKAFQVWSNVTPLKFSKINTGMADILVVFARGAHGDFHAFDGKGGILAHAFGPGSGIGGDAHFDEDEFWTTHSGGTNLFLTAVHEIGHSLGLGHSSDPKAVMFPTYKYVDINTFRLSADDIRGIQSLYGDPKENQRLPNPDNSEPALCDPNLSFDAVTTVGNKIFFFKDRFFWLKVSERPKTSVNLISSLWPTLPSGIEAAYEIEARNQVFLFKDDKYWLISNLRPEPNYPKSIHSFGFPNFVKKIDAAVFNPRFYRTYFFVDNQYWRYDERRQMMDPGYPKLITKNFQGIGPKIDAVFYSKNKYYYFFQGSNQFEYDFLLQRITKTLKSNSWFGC
Test [5] has as its target Endoplasmic reticulum aminopeptidase 1 (Homo sapiens) (UniProt Q9NZ08). Description: Inhibition of human recombinant PILS-AP at 200 uM by HxBPyne probe-based competitive activity based protein profiling assay in presence of 5 uM HxBpane competitor. A digest of the protocol:
as §1

The target of test [6] is T1, Disintegrin and metalloproteinase domain-containing protein 8 (Homo sapiens) (UniProt P78325).
T1 sequence (whole entry): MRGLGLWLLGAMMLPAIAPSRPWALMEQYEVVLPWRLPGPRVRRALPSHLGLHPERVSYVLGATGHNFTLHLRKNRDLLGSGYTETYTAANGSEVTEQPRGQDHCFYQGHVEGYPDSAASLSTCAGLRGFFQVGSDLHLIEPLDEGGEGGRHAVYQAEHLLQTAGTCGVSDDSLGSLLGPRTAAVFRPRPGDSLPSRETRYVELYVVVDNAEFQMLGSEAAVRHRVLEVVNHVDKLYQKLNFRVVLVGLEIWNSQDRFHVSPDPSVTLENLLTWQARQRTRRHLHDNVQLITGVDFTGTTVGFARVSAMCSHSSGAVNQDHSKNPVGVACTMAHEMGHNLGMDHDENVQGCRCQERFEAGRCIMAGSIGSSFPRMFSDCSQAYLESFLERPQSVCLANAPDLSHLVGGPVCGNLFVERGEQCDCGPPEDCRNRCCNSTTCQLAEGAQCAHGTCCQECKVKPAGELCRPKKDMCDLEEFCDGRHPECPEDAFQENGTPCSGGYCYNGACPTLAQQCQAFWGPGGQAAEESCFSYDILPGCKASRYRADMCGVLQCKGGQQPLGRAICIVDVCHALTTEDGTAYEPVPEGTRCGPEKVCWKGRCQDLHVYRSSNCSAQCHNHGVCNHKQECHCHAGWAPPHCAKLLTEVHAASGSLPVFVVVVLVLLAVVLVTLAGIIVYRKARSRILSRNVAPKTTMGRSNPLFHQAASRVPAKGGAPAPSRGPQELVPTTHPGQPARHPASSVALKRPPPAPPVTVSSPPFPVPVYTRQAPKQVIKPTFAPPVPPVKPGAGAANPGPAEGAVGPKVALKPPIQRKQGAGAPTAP
Description: Inhibition of human recombinant ADAM8 at 200 uM by HxBPyne probe-based competitive activity based protein profiling assay in presence of 5 uM HxBpane competitor. A digest of the protocol:
as §1

For test [7], the target named is T2, Stromelysin-3 (Homo sapiens) (UniProt P24347).
T2 sequence (whole entry): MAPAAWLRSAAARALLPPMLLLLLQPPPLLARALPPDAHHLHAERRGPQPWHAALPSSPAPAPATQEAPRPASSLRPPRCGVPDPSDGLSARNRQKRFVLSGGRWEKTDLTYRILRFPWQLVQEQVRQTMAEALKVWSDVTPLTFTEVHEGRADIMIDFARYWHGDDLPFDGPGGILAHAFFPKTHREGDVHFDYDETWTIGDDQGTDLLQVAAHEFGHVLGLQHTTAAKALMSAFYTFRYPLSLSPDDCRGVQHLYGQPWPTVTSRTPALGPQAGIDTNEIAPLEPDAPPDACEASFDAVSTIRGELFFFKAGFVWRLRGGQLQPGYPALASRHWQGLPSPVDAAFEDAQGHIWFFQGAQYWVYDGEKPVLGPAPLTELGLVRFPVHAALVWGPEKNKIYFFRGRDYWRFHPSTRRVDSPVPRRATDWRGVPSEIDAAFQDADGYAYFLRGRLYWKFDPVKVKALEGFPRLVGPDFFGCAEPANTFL
Briefly: Inhibition of human recombinant MMP11 at 200 uM by HxBPyne probe-based competitive activity based protein profiling assay in presence of 5 uM HxBpane competitor. A digest of the protocol:
as §1

The target of test [8] is Neutrophil collagenase (Homo sapiens, UniProt P22894). Description: Inhibition of human recombinant MMP8 by fluorogenic substrate assay. A digest of the protocol:
(§2)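 Enzyme (MMP8 6 nM, MMP9 2 nM, MMP13 1.5 nM final) preincubated with inhibitor 30 min in 50 mM HEPES pH 7.5, 10 mM CaCl2, 0.05% Brij-35, at RT. Mca-PLGL-Dpa-AR-NH2 added at 5 μM; fluorescence (ex 328/em 393 nm) read each minute for 10 min. Initial rates by linear least squares; IC50 from variable-slope sigmoidal fit. Triplicate; mean with 95% CI.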

For test [9], the target named is Matrix metalloproteinase-9 (Homo sapiens, UniProt P14780). Description: Inhibition of human recombinant MMP9 by fluorogenic substrate assay. The method, boiled down: as §2
In test [10] the target is Interstitial collagenase (Homo sapiens) (UniProt P03956). Description: Inhibition of human recombinant MMP1 at 200 uM by HxBPyne probe-based competitive activity based protein profiling assay in presence of 5 uM HxBpane competitor. A digest of the protocol:
as §1

In test [11] the target is Disintegrin and metalloproteinase domain-containing protein 17 (Homo sapiens) (UniProt P78536). Description: Inhibition of human recombinant ADAM17 at 200 uM by HxBPyne probe-based competitive activity based protein profiling assay in presence of 5 uM HxBpane competitor. A digest of the protocol:
as §1

The target in test [12] is A disintegrin and metalloproteinase with thrombospondin motifs 1 (Homo sapiens) (UniProt Q9UHI8). Briefly: Inhibition of human recombinant ADAMTS1 at 200 uM by HxBPyne probe-based competitive activity based protein profiling assay in presence of 5 uM HxBpane competitor. The method, boiled down: as §1
A disintegrin and metalloproteinase with thrombospondin motifs 1 (Homo sapiens), sequence (Q9UHI8 whole entry): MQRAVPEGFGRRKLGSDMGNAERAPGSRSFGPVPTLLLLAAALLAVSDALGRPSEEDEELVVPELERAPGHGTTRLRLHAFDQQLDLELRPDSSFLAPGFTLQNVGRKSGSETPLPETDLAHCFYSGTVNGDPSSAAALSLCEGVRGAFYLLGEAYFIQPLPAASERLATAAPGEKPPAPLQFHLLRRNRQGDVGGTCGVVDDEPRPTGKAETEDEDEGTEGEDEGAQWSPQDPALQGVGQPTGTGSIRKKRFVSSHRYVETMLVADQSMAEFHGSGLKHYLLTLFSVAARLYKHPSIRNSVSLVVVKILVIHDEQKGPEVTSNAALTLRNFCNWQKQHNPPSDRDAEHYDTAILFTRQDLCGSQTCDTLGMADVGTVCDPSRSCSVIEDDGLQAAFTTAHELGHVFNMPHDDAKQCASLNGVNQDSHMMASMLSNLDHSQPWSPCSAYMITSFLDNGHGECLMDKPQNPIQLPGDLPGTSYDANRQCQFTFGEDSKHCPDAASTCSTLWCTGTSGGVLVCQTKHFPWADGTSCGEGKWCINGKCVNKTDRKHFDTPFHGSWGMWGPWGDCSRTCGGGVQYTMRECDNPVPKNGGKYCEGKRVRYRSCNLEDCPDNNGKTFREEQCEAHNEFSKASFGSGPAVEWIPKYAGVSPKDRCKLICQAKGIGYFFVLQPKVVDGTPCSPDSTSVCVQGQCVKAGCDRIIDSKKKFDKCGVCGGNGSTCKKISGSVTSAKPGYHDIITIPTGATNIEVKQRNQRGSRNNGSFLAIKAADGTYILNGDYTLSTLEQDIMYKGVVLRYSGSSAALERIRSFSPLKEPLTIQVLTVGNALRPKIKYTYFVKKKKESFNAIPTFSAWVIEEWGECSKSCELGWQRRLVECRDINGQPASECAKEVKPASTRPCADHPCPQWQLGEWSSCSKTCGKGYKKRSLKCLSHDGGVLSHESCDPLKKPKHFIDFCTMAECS
Test [13] addresses A disintegrin and metalloproteinase with thrombospondin motifs 4 (Homo sapiens) (UniProt O75173). Description: Inhibition of human recombinant ADAMTS4 at 200 uM by HxBP-Rh probe-based competitive activity based protein profiling assay in presence of 200 uM HxBP-alkyne. The method, boiled down: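 Enzyme 0.5 μM final, in PBS (ADAMTS4, neprilysin) or in 1 mg/mL mouse liver soluble proteome (MMP9). HxBP-Rh probe 0.5 μM final with 200 μM inhibitor or DMSO. Preincubated 30 min on ice, UV 365 nm 1 h on ice. Deglycosylated with PNGase F, then SDS-PAGE with fluorescence scanning. Activity given relative to DMSO control.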

Interstitial collagenase (Homo sapiens), sequence (P03956 whole entry): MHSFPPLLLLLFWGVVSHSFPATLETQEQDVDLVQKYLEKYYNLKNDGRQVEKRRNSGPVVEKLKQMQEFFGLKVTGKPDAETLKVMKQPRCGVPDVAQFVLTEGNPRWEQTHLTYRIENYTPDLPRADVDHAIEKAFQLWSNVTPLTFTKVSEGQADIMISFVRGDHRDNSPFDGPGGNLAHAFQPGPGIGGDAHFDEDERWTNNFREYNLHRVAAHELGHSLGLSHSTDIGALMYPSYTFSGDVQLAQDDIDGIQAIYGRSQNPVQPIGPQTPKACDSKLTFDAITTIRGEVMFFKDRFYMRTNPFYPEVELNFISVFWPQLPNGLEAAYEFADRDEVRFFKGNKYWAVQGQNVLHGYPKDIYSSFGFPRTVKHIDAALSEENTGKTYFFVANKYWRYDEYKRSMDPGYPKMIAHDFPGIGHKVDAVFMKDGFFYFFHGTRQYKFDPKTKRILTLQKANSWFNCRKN
Neutrophil collagenase, sequence (P22894 whole entry): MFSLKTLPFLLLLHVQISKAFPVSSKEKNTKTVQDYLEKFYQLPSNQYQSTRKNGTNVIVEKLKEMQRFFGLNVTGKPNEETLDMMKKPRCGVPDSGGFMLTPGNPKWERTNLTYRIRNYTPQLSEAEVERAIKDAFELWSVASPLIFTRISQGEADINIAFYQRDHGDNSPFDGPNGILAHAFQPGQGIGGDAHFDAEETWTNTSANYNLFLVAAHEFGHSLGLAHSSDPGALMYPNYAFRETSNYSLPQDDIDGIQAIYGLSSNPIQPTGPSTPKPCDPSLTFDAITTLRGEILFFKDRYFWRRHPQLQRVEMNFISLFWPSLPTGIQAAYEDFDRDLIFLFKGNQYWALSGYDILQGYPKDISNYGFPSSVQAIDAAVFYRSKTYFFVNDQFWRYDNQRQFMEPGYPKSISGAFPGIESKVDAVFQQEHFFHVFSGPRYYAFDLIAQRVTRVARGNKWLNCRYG
Disintegrin and metalloproteinase domain-containing protein 17 (Homo sapiens), sequence (P78536 whole entry, the tested form may be a part): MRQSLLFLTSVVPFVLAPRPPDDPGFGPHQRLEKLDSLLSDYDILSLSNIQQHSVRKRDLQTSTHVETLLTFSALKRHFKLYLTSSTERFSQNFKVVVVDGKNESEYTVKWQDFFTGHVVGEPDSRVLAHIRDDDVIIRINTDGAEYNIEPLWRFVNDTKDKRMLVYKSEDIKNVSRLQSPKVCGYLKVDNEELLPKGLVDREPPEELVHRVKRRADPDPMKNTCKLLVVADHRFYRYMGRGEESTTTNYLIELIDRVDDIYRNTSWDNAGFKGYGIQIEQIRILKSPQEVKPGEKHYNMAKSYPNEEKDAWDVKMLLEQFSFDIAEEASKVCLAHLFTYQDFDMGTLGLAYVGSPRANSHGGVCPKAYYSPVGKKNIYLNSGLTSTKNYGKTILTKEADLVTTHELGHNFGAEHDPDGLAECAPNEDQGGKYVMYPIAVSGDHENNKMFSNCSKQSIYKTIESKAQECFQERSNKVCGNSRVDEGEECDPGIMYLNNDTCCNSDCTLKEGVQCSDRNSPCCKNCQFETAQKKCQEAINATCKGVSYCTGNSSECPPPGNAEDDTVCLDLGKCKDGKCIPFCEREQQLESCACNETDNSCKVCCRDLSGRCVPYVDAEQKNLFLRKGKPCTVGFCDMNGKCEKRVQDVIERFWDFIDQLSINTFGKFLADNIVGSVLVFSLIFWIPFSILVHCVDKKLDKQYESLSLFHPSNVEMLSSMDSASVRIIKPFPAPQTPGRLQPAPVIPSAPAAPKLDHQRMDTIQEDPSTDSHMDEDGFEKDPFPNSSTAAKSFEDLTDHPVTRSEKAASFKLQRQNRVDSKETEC
Endoplasmic reticulum aminopeptidase 2 (Homo sapiens), sequence (Q6P179 whole entry): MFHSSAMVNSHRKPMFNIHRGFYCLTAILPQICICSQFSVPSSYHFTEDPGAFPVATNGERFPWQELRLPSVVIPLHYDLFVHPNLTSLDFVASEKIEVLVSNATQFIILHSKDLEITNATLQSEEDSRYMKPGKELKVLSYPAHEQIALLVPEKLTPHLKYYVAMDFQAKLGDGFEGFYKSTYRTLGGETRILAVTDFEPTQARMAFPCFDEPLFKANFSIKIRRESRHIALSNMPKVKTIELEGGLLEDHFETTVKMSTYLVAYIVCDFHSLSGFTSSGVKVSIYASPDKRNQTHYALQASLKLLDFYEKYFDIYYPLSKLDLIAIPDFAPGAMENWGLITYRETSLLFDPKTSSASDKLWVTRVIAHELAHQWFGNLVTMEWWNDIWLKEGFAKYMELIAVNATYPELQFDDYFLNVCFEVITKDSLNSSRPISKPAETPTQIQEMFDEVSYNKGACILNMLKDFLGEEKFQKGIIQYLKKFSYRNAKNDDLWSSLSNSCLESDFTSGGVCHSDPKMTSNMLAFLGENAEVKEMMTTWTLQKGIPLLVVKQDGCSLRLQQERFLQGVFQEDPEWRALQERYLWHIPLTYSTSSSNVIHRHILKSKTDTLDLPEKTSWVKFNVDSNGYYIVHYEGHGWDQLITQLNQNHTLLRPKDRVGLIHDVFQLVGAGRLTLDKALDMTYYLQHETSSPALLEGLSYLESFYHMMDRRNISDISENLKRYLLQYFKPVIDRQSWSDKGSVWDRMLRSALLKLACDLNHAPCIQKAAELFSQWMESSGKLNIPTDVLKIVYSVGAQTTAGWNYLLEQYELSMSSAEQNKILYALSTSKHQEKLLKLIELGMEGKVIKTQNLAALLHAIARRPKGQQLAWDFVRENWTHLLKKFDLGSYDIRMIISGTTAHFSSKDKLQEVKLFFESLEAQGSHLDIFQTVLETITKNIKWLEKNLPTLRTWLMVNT
Endoplasmic reticulum aminopeptidase 1 (Homo sapiens), sequence (Q9NZ08 whole entry): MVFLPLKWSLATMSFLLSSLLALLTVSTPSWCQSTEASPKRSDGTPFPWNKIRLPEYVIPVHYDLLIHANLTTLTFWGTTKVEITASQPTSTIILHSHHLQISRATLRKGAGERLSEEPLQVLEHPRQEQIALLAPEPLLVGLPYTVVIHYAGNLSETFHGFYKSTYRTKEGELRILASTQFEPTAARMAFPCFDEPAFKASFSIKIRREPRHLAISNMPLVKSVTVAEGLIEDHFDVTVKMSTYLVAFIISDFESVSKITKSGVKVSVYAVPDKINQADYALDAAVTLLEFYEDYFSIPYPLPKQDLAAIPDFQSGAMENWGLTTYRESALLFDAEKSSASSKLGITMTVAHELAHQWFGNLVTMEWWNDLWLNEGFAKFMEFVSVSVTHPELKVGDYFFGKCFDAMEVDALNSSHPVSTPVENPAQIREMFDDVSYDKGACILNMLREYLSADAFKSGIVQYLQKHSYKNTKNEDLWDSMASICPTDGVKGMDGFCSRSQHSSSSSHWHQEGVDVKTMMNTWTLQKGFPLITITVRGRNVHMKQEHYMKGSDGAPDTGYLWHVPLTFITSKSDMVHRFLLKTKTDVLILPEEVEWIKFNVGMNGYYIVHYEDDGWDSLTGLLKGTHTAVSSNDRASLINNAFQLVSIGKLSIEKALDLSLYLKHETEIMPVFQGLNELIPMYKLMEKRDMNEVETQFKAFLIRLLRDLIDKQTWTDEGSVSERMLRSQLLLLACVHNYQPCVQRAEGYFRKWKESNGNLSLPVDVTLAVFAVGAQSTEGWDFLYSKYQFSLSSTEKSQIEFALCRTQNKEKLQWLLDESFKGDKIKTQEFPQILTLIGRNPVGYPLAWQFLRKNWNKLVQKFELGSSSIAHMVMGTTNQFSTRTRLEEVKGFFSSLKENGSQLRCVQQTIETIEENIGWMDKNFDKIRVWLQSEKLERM

`Oc1nc(SCc2ccc(Cl)cc2)nc2c1CCC2`: the result in test [1], in test [3], in test [4], in test [5], in [6] and in test [7] was inactive. Also, the result in test [10], in test [11], in [12] and in test [13] was inactive. For the same compound, the IC50 is 0.92 µM in test [2], greater than 100 µM in test [8] and greater than 100 µM in test [9].

On to `COc1ccc(CSc2nc(C)cc(O)n2)cc1`, for which the outcome in [1], in test [3], in test [4], in [5], in test [6] and in test [7] was inactive. Further, the result in test [10], in [11], in [12] and in test [13] was inactive. The IC50 in test [2] was 1.6 µM; in test [8] it was greater than 100 µM; in [9], greater than 100 µM.

These data come from ChEMBL document CHEMBL1140994, “Ranking the selectivity of PubChem screening hits by activity-based protein profiling: MMP13 as a case study” (Bioorg Med Chem, 2009).
